Test results from ChEMBL document CHEMBL1177847, “Combating oxidative stress in epilepsy: design, synthesis, quantum chemical studies and anticonvulsant evaluation of 1-(substituted benzylidene/ethylidene)-4-(naphthalen-1-yl)semicarbazides” (Eur J Med Chem, 2010).

Tests used:
[1] = tested on: Mus musculus; assay: Anticonvulsant activity against maximal electroshock-induced seizures in ip dosed Swiss albino mouse assessed as minimum effective dose after 0.5 hrs; type: functional; settings: read-out: MED
In short: (§1)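 Male Swiss albino mice (18–25 g) received the compound suspended in 5% gum acacia/water, i.p. at 30, 100 and 300 mg/kg (one to four animals per dose). Maximal electroshock was applied at 0.5 and 4 h. Protection meant abolition of the hind limb tonic extensor component. The lowest dose protecting half or more of the mice was recorded.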

[2] = tested on: Mus musculus; assay: Anticonvulsant activity against subcutaneous pentylenetetrazole-induced seizures in ip dosed Swiss albino mouse assessed as minimum effective dose after 0.5 hrs; type: functional; settings: read-out: MED
In short: (§2)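 Male Swiss albino mice (18–25 g) were dosed i.p. with the compound in 5% gum acacia/water at 30, 100 or 300 mg/kg. Thirty minutes later they received PTZ 85 mg/kg (CD97) and were watched for seizures over 4 h. Readings at 0.5 and 4 h gave the lowest dose active in half or more of the animals. Myoclonic jerks were noted separately.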

[3] = tested on: Mus musculus; assay: Anticonvulsant activity against subcutaneous pentylenetetrazole-induced seizures in ip dosed Swiss albino mouse assessed as minimum effective dose after 4 hrs; type: functional; settings: read-out: MED; in short: as §2
[4] = tested on: Mus musculus; assay: Restoration of GSH level in subcutaneous pentylenetetrazole treated Swiss albino mouse brain assessed per gram of tissue at 100 mg/kg, ip after 4 hrs; type: functional; settings: route intraperitoneal
In short: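 Brains were taken from PTZ-treated mice 4 h after 100 mg/kg i.p. dosing. Tissue was deproteinized with an equal volume of 10% TCA for 2 h at 4 °C and centrifuged at 2000 g for 15 min. The supernatant was mixed with 0.4 M Tris (pH 8.9) containing 0.02 M EDTA, and 0.01 M DTNB was added before spectrophotometric reading. n = 6.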

[5] = tested on: Rattus norvegicus; assay: Anticonvulsant activity against subcutaneous pentylenetetrazole-induced seizures in Wistar albino rat at 50 mg/kg, ip after 1 hr; type: functional
[6] = tested on: Mus musculus; assay: Neurotoxicity in ip dosed Swiss albino mouse assessed as minimum dose required to cause impair in motor coordination after 0.5 hrs by rotarod test; type: toxicity, organism-based; settings: in vivo
In short: (§3)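 Rotarod motor-impairment test in male Swiss albino mice dosed i.p. at 30, 100 or 300 mg/kg in 5% gum acacia/water. Mice that fell off the rotating rod within 30 s during pretraining were excluded. The dose at which animals fell off was recorded at 0.5 and 4 h.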

[7] = tested on: Rattus norvegicus; assay: Anticonvulsant activity against subcutaneous pentylenetetrazole-induced seizures in Wistar albino rat at 50 mg/kg, ip after 0.5 hrs; type: functional
[8] = tested on: Rattus norvegicus; assay: Anticonvulsant activity against subcutaneous pentylenetetrazole-induced seizures in Wistar albino rat at 50 mg/kg, ip after 0.25 hrs; type: functional; settings: route intraperitoneal
[9] = tested on: Mus musculus; assay: Reduction of lipid peroxidation in subcutaneous pentylenetetrazole treated Swiss albino mouse brain assessed reduction of malondialdehyde level per mg of protein at 100 mg/kg, ip after 4 hrs by TBARS assay; type: functional; settings: route intraperitoneal
In short: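 PTZ-treated mice were dosed at 100 mg/kg i.p. and decapitated 4 h after the last injection. Brains were homogenized in four volumes of ice-cold 50 mM Tris-HCl, pH 7.4, and spun at 3000 × g for 15 min. TBARS in the supernatant was read at 532 nm in the upper organic layer and expressed as nmol MDA/mg protein. n = 6, mean ± S.E.M.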

[10] = tested on: Mus musculus; assay: Restoration of GSH peroxidase activity in subcutaneous pentylenetetrazole treated Swiss albino mouse brain assessed per mg of protein at 100 mg/kg, ip after 4 hrs; type: functional; settings: route intraperitoneal
In short: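 Brain homogenate came from PTZ-treated mice 4 h after 100 mg/kg i.p. dosing, using the 10500 × g supernatant. Samples were equilibrated 5 min at 25 °C, started with H2O2, and A340 was followed for 5 min. n = 6.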

[11] = tested on: Mus musculus; assay: Neurotoxicity in ip dosed Swiss albino mouse assessed as minimum dose required to cause impair in motor coordination after 4 hrs by rotarod test; type: toxicity, organism-based; settings: in vivo; in short: as §3
[12] = tested on: Rattus norvegicus; assay: Anticonvulsant activity against subcutaneous pentylenetetrazole-induced seizures in Wistar albino rat at 50 mg/kg, ip after 2 hrs; type: functional
[13] = tested on: Mus musculus; assay: Anticonvulsant activity against maximal electroshock-induced seizures in ip dosed Swiss albino mouse assessed as minimum effective dose after 4 hrs; type: functional; settings: read-out: MED; in short: as §1
[14] = tested on: Mus musculus; assay: Restoration of SOD activity in subcutaneous pentylenetetrazole treated Swiss albino mouse brain assessed per mg of protein at 100 mg/kg, ip after 4 hrs; type: functional; settings: route intraperitoneal
In short: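 The ethanol phase of an ethanol/chloroform (5:3) extract of brain supernatant was used, from PTZ-treated mice 4 h after 100 mg/kg i.p. Superoxide was generated by xanthine–xanthine oxidase at pH 10.2 with NBT, 20 min at 25 °C. The reaction was stopped with CuCl2 and read at 560 nm. One unit gives 50% inhibition of NBT reduction; results are expressed as U/mg protein. n = 6.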

COc1cc(/C=N/NC(=O)Nc2cccc3ccccc23)cc(OC)c1OC
minimal effective dose [1]: 100 mg/kg | minimal effective dose [2]: 100 mg/kg | minimal effective dose [3]: 100 mg/kg | Activity [4]: 24.56 µg | Activity [5]: 75% | Activity [6]: 300 mg/kg | Activity [7]: 100% | Activity [8]: 25% | Activity [9]: 1.87 nmol | Activity [10]: 1.97 U | Activity [11]: 300 mg/kg | Activity [12]: 50% | minimal effective dose [13]: 100 mg/kg | Activity [14]: 1.77 U
